SMILES strings stand for the structures. The source made the active and inactive calls. The rule behind the calls is not given here.

Drawing on ChEMBL document CHEMBL3734658, “Ring-truncated deguelin derivatives as potent Hypoxia Inducible Factor-1α (HIF-1α) inhibitors” (Eur J Med Chem, 2015), this text covers Activity, inhibition and response, % of control for 44 compounds.

Data set [1] is filed under the species Homo sapiens. The data set is described as follows: Antiangiogenic activity in human RMVEC assessed as inhibition of VEGF-induced cell proliferation under hypoxic condition at 100 nM by [3H]thymidine incorporation assay. The data set is classed as functional. Background: Incorporation of labelled thymidine or its analogues reports DNA synthesis.
Data set [2] has as its target Hypoxia-inducible factor 1-alpha (Homo sapiens) (UniProt Q16665). The data set can be described thus: Inhibition of HIF-1alpha in human H1299 cells after 72 hrs subsequently incubated for 12 hrs under hypoxic conditions by Western blot assay relative to control. The data set is classed as cell-based. Summed up:
(§1)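 H1299 non-small-cell lung carcinoma cells were left untreated or exposed to compound at 100 nM (or 10 nM for a follow-up subset) for 72 h. They were then held under hypoxia for 12 h, and HIF-1α protein was assessed by western blot.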
A general note: A western blot detects proteins with antibodies after separation by electrophoresis.

Data set [3] shares this target. The data set can be described thus: Inhibition of HIF-1alpha in human H1299 cells at 10 nM after 72 hrs subsequently incubated for 12 hrs under hypoxic conditions by Western blot assay relative to control. The data set is classed as cell-based. The following applies: values are per cent of control. Put shortly:
as §1

The next data set has as its system NCI-H1299. The data set is described as follows: Antitumor activity against human H1299 cells assessed as reduction in cell viability by MTT assay. It counts as functional, cell-based. (In general: Tetrazolium dyes change colour on reduction, which living cells bring about.)
The species entered for data set [4] is Homo sapiens. The data set can be described thus: Antiangiogenic activity in human RMVEC assessed as inhibition of VEGF-induced cell migration under hypoxic condition at 100 nM by transwell chamber system. The data set is classed as functional.
In data set [5] the target is Hypoxia-inducible factor 1-alpha (Homo sapiens) (UniProt Q16665). The data set can be described thus: Inhibition of HIF-1alpha in human H1299 cells at 100 nM after 72 hrs subsequently incubated for 12 hrs under hypoxic conditions by Western blot assay relative to control. It counts as cell-based. The following applies: values are per cent of control. Put shortly:
as §1

Data set [6] can be described thus: Cytotoxicity against mouse HT22 cells assessed as cell viability at 0.1 to 10 uM. It counts as cell-based. Particulars: ht-22, 10 µM.
The nature of data set [7]: Antitumor activity against human H1299 cells assessed as reduction in cell viability at 20 uM by MTT assay. Particulars: NCI-H1299. It counts as functional.

Chain of Hypoxia-inducible factor 1-alpha (Homo sapiens) (Q16665 whole entry, looked up): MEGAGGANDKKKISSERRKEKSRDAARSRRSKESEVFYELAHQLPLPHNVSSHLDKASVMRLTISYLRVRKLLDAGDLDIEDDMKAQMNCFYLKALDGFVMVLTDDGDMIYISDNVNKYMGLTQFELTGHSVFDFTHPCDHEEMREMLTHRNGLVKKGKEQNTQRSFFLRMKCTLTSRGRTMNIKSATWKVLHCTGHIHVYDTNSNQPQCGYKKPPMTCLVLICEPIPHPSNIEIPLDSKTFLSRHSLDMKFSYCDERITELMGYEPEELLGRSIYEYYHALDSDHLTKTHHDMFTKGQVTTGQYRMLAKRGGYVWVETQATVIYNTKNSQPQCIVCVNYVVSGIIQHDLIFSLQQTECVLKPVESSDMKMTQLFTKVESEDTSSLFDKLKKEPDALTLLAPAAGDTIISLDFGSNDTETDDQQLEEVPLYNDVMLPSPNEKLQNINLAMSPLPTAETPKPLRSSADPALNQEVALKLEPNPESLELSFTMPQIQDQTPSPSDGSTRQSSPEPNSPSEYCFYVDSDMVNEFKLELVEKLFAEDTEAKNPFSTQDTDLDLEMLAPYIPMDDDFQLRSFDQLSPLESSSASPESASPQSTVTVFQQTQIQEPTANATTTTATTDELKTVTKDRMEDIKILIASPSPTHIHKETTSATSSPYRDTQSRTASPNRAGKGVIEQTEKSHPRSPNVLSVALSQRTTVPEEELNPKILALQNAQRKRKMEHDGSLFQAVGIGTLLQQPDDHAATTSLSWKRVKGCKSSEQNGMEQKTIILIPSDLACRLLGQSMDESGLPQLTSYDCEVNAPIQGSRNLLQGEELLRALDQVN

`COc1ccc([C@H](C)[C@@H](OC(C)=O)c2ccc3c(c2OC)C=CC(C)(C)O3)c(F)c1OC` (relative stereo): the result in the data set listed under Homo sapiens [1] and in the data set filed under Homo sapiens [4] was Active. Further, in data set [2], the inhibition result was “Dose-dependent effect”. Besides, the results for the response, % of control in data set [3] and in data set [5] were 63.2% and 52.2%, respectively. The Activity entry was “Dose-dependent effect” with NCI-H1299 and “Non-toxic” in data set [6]. For the same compound, the inhibition at 20 µM in data set [7] is 50%.

The compound `COc1ccc(CC(OC(C)=O)c2ccc3c(c2OC)C=CC(C)(C)O3)nc1OC` (stereo not given) gave a response, % of control in data set [5] of 114%.

The compound `COc1ccc(C(C)(C)C(OC(=O)C2CC2)c2ccc3c(c2OC)C=CC(C)(C)O3)c(F)c1OC` (stereo not given) registered a response, % of control in data set [5] of 111%.

The compound `COc1ccc(CC(OC(=O)C2CC2)c2ccc3c(c2OC)C=CC(C)(C)O3)c(F)c1OC` (stereo not given) came in with a response, % of control in data set [5] of 70.3%.

As to `COc1ccc(C(C)(C)C(OC(C)=O)c2ccc3c(c2OC)C=CC(C)(C)O3)nc1OC` (stereo not given), the response, % of control in data set [5] is 113%.

For the compound `COc1ccc([C@H](O)[C@@H](O)c2ccc3c(c2OC)C=CC(C)(C)O3)c(F)c1OC` (relative stereo), the response, % of control in data set [5] was found to be 68.1%.

For `CCC(=O)OC(Cc1ccc(OC)c(OC)c1F)c1ccc2c(c1OC)C=CC(C)(C)O2` (stereo not given), the response, % of control in data set [5] stood at 77.3%.

Compound `COc1ccc(C(C)C(OC(C)=O)c2ccc3c(c2OC)C=CC(C)(C)O3)nc1OC` (stereo not given) came in with a response, % of control in data set [5] of 96.7%.

Take `COc1ccc(C(C)C(O)c2ccc3c(c2OC)C=CC(C)(C)O3)nc1OC` (stereo not given): the response, % of control in data set [5] was determined as 71.2%.

The compound `COc1ccc(C(C)C(=O)c2ccc3c(c2OC)C=CC(C)(C)O3)nc1OC` (stereo not given) returned a response, % of control in data set [5] of 89.3%.

On to `COc1ccc(CC(OC(N)=O)c2ccc3c(c2OC)C=CC(C)(C)O3)nc1OC` (stereo not given), for which the response, % of control in data set [5] is 75%.

Regarding `CO/N=C(/Cc1ccc(OC)c(OC)n1)c1ccc2c(c1OC)C=CC(C)(C)O2`, the response, % of control stood at 74% in data set [3] and 64.8% in data set [5].

In data set [5], `CCC(c1ccc(OC)c(OC)c1F)C(OC(=O)C1CC1)c1ccc2c(c1OC)C=CC(C)(C)O2` (stereo not given) registered a response, % of control of 87.9%.

In data set [5], `CNC(=O)OC(c1ccc2c(c1OC)C=CC(C)(C)O2)C(C)c1ccc(OC)c(OC)c1F` (stereo not given) had a response, % of control of 76.5%.

`COc1ccc(CC(=O)c2ccc3c(c2OC)C=CC(C)(C)O3)nc1OC`: the response, % of control in data set [5] turned out to be 77.6%.

For the compound `CCC(=O)OC(c1ccc2c(c1OC)C=CC(C)(C)O2)C(C)c1ccc(OC)c(OC)c1F` (stereo not given), in data set [5], the response, % of control came to 63.7%.

On to `COc1ccc(C/C(=N/O)c2ccc3c(c2OC)C=CC(C)(C)O3)nc1OC`, for which, in data set [5], the response, % of control was 79.2%.

`COc1ccc(C(C)C(OC(=O)C2CCC2)c2ccc3c(c2OC)C=CC(C)(C)O3)c(F)c1OC` (stereo not given): the response, % of control in data set [5] is 69.5%.

In data set [5], `COc1ccc(C/C(=N\O)c2ccc3c(c2OC)C=CC(C)(C)O3)nc1OC` registered a response, % of control of 78.5%.

For the compound `COc1ccc([C@H](C)C(=O)c2ccc3c(c2OC)C=CC(C)(C)O3)nc1OC`, the response, % of control in data set [3] came out at 88.4%; in data set [5] it was 44.2%.

`COc1ccc(C(C)(C)C(O)c2ccc3c(c2OC)C=CC(C)(C)O3)c(F)c1OC` (stereo not given) registered a response, % of control in data set [5] of 68%.

Consider `COc1ccc([C@H](C)[C@H](OC(C)=O)c2ccc3c(c2OC)C=CC(C)(C)O3)c(F)c1OC` (relative stereo), for which the response, % of control in data set [5] was 79.4%.

For the compound `COc1ccc(C(C)C(O)c2ccc3c(c2OC)C=CC(C)(C)O3)c(F)c1OC` (stereo not given), the response, % of control in data set [5] was 75%.

With `COc1cc2c(cc1OC)[C@@H]1C(=O)c3ccc4c(c3O[C@@H]1CO2)C=CC(C)(C)O4` [DEGUELIN], the values for the response, % of control in data set [3] and in data set [5] were 94% and 64%, respectively. Moreover, in data set [6], the Activity entry is reported as “Toxic”.

`COc1ccc(C(C)(C)C(=O)c2ccc3c(c2OC)C=CC(C)(C)O3)nc1OC`: the response, % of control in data set [5] is 99.9%.

Consider `COc1ccc(C(C)C(OC(N)=O)c2ccc3c(c2OC)C=CC(C)(C)O3)c(F)c1OC` (stereo not given), for which the response, % of control in data set [3] came to 80.9%; in data set [5] it was 48.8%.

Regarding `COc1ccc(CC(OC(C)=O)c2ccc3c(c2OC)C=CC(C)(C)O3)c(F)c1OC` (stereo not given), the response, % of control in data set [5] stood at 69.3%.

Regarding `COc1ccc(C(C)C(OC(=O)N(C)C)c2ccc3c(c2OC)C=CC(C)(C)O3)c(F)c1OC` (stereo not given), the response, % of control was determined as 93.6% in data set [3] and 64.1% in data set [5].

Turning to `COc1ccc(C(C)C(=O)c2ccc3c(c2OC)C=CC(C)(C)O3)c(F)c1OC` (stereo not given), in data set [5], the response, % of control worked out at 78.6%.

Regarding `COc1ccc(/C=C/c2ccc3c(c2OC)C=CC(C)(C)O3)c(F)c1OC`, the response, % of control in data set [5] came out at 134%.

On to `COc1ccc(C(C)C(OC(=O)C2CC2)c2ccc3c(c2OC)C=CC(C)(C)O3)c(F)c1OC` (stereo not given), for which the response, % of control in data set [3] stood at 81.6%; in data set [5] it was 35%. Also, in the data set with NCI-H1299, the Activity result was “Dose-dependent effect”. Moreover, the inhibition at 20 µM in data set [7] worked out at 50%.

For the compound `COc1ccc(C(C)(C)C(OC(C)=O)c2ccc3c(c2OC)C=CC(C)(C)O3)c(F)c1OC` (stereo not given), the response, % of control in data set [5] worked out at 83.4%.

Take `COc1ccc([C@H](O)[C@@H](O)c2ccc3c(c2OC)C=CC(C)(C)O3)nc1OC` (relative stereo): the response, % of control in data set [5] was found to be 68.9%.

The compound `COc1ccc(CC(=O)c2ccc3c(c2OC)C=CC(C)(C)O3)cc1OC` came in with a response, % of control in data set [5] of 85.3%.

For the compound `CCC(=O)OC(c1ccc2c(c1OC)C=CC(C)(C)O2)C(C)(C)c1ccc(OC)c(OC)c1F` (stereo not given), in data set [5], the response, % of control was determined as 88.2%.

Take `COc1ccc([C@H](C)C(=O)c2ccc3c(c2OC)C=CC(C)(C)O3)cc1OC`: in data set [5], the response, % of control came to 82.1%.

The compound `COc1ccc(/C=C/c2ccc3c(c2OC)C=CC(C)(C)O3)nc1OC` came in with a response, % of control in data set [5] of 133%.

As to `COc1ccc(CC(OC(N)=O)c2ccc3c(c2OC)C=CC(C)(C)O3)c(F)c1OC` (stereo not given), in data set [5], the response, % of control worked out at 88.9%.

With `COc1ccc(C(C)(C)C(=O)c2ccc3c(c2OC)C=CC(C)(C)O3)c(F)c1OC`, the response, % of control in data set [5] was 74.9%.

Turning to `COc1ccc(CC(=O)c2ccc3c(c2OC)C=CC(C)(C)O3)c(F)c1OC`, the response, % of control in data set [5] came out at 67.8%.

In data set [5], `COc1ccc(C(C)(C)C(O)c2ccc3c(c2OC)C=CC(C)(C)O3)nc1OC` (stereo not given) showed a response, % of control of 69.2%.

For the compound `COc1ccc(C(C)(C)C(OC(N)=O)c2ccc3c(c2OC)C=CC(C)(C)O3)nc1OC` (stereo not given), the response, % of control in data set [5] turned out to be 108%.

The compound `COc1ccc(CC(O)c2ccc3c(c2OC)C=CC(C)(C)O3)c(F)c1OC` (stereo not given) displayed a response, % of control in data set [5] of 74.3%.

Consider `COc1ccc(CC(O)c2ccc3c(c2OC)C=CC(C)(C)O3)nc1OC` (stereo not given), for which the response, % of control in data set [5] is 75.2%.

What is called inhibition is the change of the read-out against control, counted positive when it falls.
